Source: PubChem BioAssay (Johns Hopkins Ion Channel Center)
The list is not random: actives were taken first. Their share in the collection is about 3.7%.
Kir21 inh: blocks the mouse Kir2.1 inward-rectifier potassium channel. HEK293-Kir2.1, FluxOR thallium flux fluorescence; stronger effect = lower value. AID 1672. B-score at 10 µM. 310,000 compounds, 0.85% hits;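 active = fluorescence ratio B-score at or below minus 3 SD of library scores, with starting-brightness B-score within 2 SD, cut at about -4.2 in these data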;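 note: channel flux triggered by added potassium and thallium sulfate stimulus; B-score of peak minus minimum fluorescence over baseline after thallium stimulus; more negative B-score means stronger Kir2.1 block with less thallium influx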
Target sequence (P35561 whole entry, looked up): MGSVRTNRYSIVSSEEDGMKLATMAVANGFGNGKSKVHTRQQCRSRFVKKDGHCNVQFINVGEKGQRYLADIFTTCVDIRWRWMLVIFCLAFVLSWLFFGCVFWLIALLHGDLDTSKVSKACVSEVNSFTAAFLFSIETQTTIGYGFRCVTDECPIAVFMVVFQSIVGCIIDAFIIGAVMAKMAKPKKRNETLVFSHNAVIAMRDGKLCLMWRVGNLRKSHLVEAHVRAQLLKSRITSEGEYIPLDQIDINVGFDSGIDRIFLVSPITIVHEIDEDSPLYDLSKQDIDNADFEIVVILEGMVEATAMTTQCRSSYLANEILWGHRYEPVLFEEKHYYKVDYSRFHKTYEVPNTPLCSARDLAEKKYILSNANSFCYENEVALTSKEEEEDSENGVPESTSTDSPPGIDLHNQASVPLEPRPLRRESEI
KCNQ1 act: human KCNQ1 channel potentiation or activation; B-score at 10 µM; CHO-K1 KCNQ1, thallium flux FluxOR fluorescence; stronger effect = higher value; 310,000 compounds, 0.35% hits; AID 2648;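 active = fluorescence ratio B-score, a plate-corrected score, at least three library SD, with initial intensity B-score within 5 SD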
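System: CHO-K1 cells stably expressing KCNQ1 / Medium: assay buffer for compound exposure, DMSO matched across wells / Reagent: thallium- and potassium-containing depolarizing buffer / Compound: one concentration, matched DMSO / Incubation: 20 min compound pretreatment at room temperature / Measured by: kinetic FluxOR fluorescence, 10 s baseline plus 110 s post-stimulus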
KCNK9 inh: inhibitors of human KCNK9 two-pore domain potassium channel | Q9NPC2 | HEK293 KCNK9, FluxOR thallium flux fluorescence; stronger effect = lower value | B-score at 10 µM | 310,000 compounds, 1.2% hits | AID 488922;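 active = ratio B-score over 3 SD below the library mean, with starting fluorescence within 5 SD of its mean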;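 note: negative B-score means less thallium flux so channel inhibition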
KCNQ1 block: blocks the human KCNQ1 potassium channel; P51787; 310,000 compounds, 1.3% hits; B-score at 10 µM; CHO-K1 KCNQ1, FluxOR thallium flux fluorescence; stronger effect = higher value;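 active = compounds whose thallium flux B-score, printed positive for inhibition, exceeds three library SD while starting fluorescence stays within three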;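 note: channel opened by potassium depolarization with thallium stimulus after 20 min compound exposure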
hERG protect: shields human hERG channel from block by proarrhythmic agents; 310,000 compounds, 0.51% hits; AID 1511; activation (rescue from dofetilide block), less the hit threshold, % at 10 µM; CHO-hERG, FluxOR thallium flux, dofetilide IC70 present;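 active = activation above the mean of controls blocked by dofetilide plus 5 SD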;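 note: thallium influx through hERG after potassium depolarization seen as dye fluorescence rise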
KCNK3 inh: human KCNK3 channel inhibition, primary screen | B-score at 10 µM | CHO-KCNK3 thallium flux, FluxOR fluorescence; stronger effect = lower value | 340,000 compounds, 0.84% hits | O14649;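 active = B-score under library mean minus 4 SD, starting fluorescence ratio at most library mean plus 5 SD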;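 note: more negative B-score means stronger inhibition of thallium flux through KCNK3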
Numbers stand for hits; - = inactive; . = no result shown; ! = a repeat was not active.

SMILES	Kir21 inh	KCNQ1 act	KCNK9 inh	KCNQ1 block	hERG protect	KCNK3 inh
CN(C)Cc1ccccc1Sc1cccc2ccccc12	-5.3	-	-	-	-	-
O=C(Nc1ccc2[nH]c(=S)sc2c1)c1ccccc1	-	12	-	-	-	-
CCCN(C(=O)CSc1nc(C2CC2)n(-c2ccccc2)n1)C1CCS(=O)(=O)C1 (configuration not stated)	.	.	.	.	.	-
CC1CCCC(NC(=O)CNC(=S)N(Cc2ccccc2)Cc2cccs2)C1C (configuration not stated)	-	-	-	9	-	-
N#C/C(=C/c1ccc(-c2ccc(S(=O)(=O)N3CCOCC3)cc2)o1)C(=O)NC1CC1	.	.	.	.	.	-
COc1ccc(CCNC(=O)C2(c3ccccc3)CC2)cc1	-4.6	-	-	-	-	-
CC(=O)Nc1ccc(Nc2cc(C)nc3c(-c4ccccc4)c(C)nn23)cc1	-	-	-	-	-	-
CC(C)(C)C(=O)NC(=S)NNC(=O)c1ccc(Cl)cc1Cl	-	16	-	-	-	-
COc1ccccc1C1CC(c2ccco2)=NN1c1ccccc1 (configuration not stated)	-	-	-7.6	-	-	-
COc1ccc(S(=O)(=O)N2CCC(C(N)=O)CC2)cc1C(=O)N1CCCCCC1	-	-	-	-	-	-
COc1cccc(N=Nc2ccc3cccnc3c2O)c1	-	9	-	-	-	-
COc1ccc(NC(=S)N(CCc2c(C)[nH]c3ccccc23)Cc2ccco2)cc1	-	-	-	-	-	-
CCOc1ccc(-n2c(-c3ccc(OC)cc3)c[n+]3c2CCCCC3)cc1	-	-	-	7	-	-
CCOC(=O)c1c(NS(=O)(=O)Cc2ccccc2)sc2c1CCCC2	-	-	-	-	78	-
C#Cc1ccc(CN2CCC(Oc3cc(C(=O)NC4CC4)ccc3OC)CC2)cc1	-	-	-	-	-	-
C=CCCC(=O)N1C[C@H]2CON(C)[C@H]2C[C@H]1c1cccc(Br)c1	.	.	.	.	.	-
CCCN(CC(=O)Nc1ccccc1OC)C(=O)Cc1ccc2c(c1)CCC2	.	.	.	.	.	-
COc1ccc(NC(=O)CN(C)CC(=O)NCCc2ccc(F)cc2)cc1	.	.	.	.	.	-
O=C(c1cc(C(=O)NCCc2ccccc2)c(=O)n(CCc2ccccc2)c1)c1cc(Cl)ccc1O	-	-	-	10	-	-
c1ccc(COc2cccc(CNCc3cccnc3)c2)cc1	-	-	-	-	-	-
CCOC(=O)c1c(NC(=O)CSc2nc3ccc(C)cc3[nH]2)sc2c1CC(C)(C)NC2(C)C	-4.79	-	-	-	-	-
CC(=O)/C(=N/Nc1ccc([N+](=O)[O-])cc1)N1CCCc2ccccc21	-	-	-	-	-	-
CCC(C)(C)n1nnnc1C(c1cccnc1)N1CCC(Cc2ccccc2)CC1 (configuration not stated)	-	-	-7.6	-	-	-
CC1CCN(CCOCCOc2ccc(Cl)cc2Br)CC1	-	-	-	6	-	-
O=C(O)c1ccccc1N/N=C/C1=C(N2CCOCC2)C(=C\c2ccccc2)/CC1	-	-	-	9	-	-
SMILES	Kir21 inh	KCNQ1 act	KCNK9 inh	KCNQ1 block	hERG protect	KCNK3 inh
Cc1cc(C)c(C(=O)COC(=O)c2cccc(S(=O)(=O)NCc3ccccc3)c2)cc1C	-4.3	-	-	-	-	-
CC(C)C(=O)Nc1ccc(NC(=O)CCc2ccccc2)cn1	-	-	-	-	9.1	-
C#CCOCCOCCOCCNc1nc(N2CCN(C(=O)C([C@@H](C)CC)n3cc(C(N)Cc4ccc(O)cc4)nn3)CC2)nc(N2CCN(C(=O)[C@H](CCC(=O)O)n3cc(C(N)CC(C)C)nn3)CC2)n1 (some centres not stated)	-	24	-	-	-	-
Cc1ccc(S(=O)(=O)Nc2ccccn2)cc1[N+](=O)[O-]	-	-	-	-	-	-
CCOC(=O)Nc1cc(C)ccc1OC	-	-	-	-	-	-
CCNc1nc2c(cnn2C)c(=O)[nH]1	.	.	.	.	.	-
N#C/C(=C/c1ccc(N2CCOCC2)o1)C(=O)Nc1ccccc1	-	-	-6.58	-	-	-
Cc1ccc(NC(=S)NCCC(c2ccccc2)c2ccccc2)c(C)c1	-	-	-	-	-	-
Cc1c(C(=O)N2CCCCCC2)c(S(=O)(=O)Nc2ccc(F)cc2)c(C)n1C	-	-	-	-	-	-
C=CCn1c(SCC(N)=O)nc2sc3c(c2c1=O)CCC3	-	-	-	-	-	-
COc1ccc(N(CCCN2C(=O)c3cccc4cccc(c34)C2=O)C(=O)c2cccs2)cc1	-	-	-	-	-	-
CSc1ccccc1NC(=O)CSCc1ccccc1Br	-5.3	-	-	-	-	-
COc1cc(C(=O)CCN2CCC(c3ccccc3)C2)cc(OC)c1OC (configuration not stated)	-	11	-	-	-	-
COc1ccc(C2=C(CN(C)C)C(c3ccccc3)c3ccccc3O2)cc1 (configuration not stated)	-5.2!	-	-	-	-	-
CCc1cc(=O)oc2cc(C)cc(OCC(=O)NCc3ccncc3)c12	-	-	-	-	-	-
CC(O)(CS(=O)(=O)Cc1ccccc1)c1ccccc1Cl (configuration not stated)	-	-	-	-	-	-
O=S(=O)(Nc1ccc(Br)cc1)c1cccc(NS(=O)(=O)c2cccs2)c1	.	.	.	.	.	-
O=C1CC(c2ccco2)CC(O)=C1C=Nc1cc(Cl)ccc1O (configuration not stated)	-	-	-	6	-	-
O=c1[nH]c(CN2CCN(c3ncccn3)CC2)nc2c(Br)cc(Br)cc12	-	-	-7.5	-	-	-
COc1cccc(CN(C)CC(=O)Nc2cccc(S(N)(=O)=O)c2)c1OC	-	-	-	-	-	-
Cc1ccc2nc3c(c(Nc4ccc5c(c4)OCCO5)c2c1)CCC3	-5.63	-	-	-	-	-
COc1ccc(-c2c[n+]3c(n2-c2ccc(C)cc2)CCCCC3)cc1	-	-	-	9	-	-
CC(On1c(-c2ccccc2)nc2ccc(Cl)cc21)C(=O)O (configuration not stated)	-	-	-	-	-	-
OC(CNCCc1ccc(Cl)cc1)COc1cc(Cl)ccc1Cl (configuration not stated)	-14	-	-	9	-	-
CCOc1ccccc1C(=O)NC1CC2CCCC(C1)N2Cc1nnnn1Cc1ccco1 (configuration not stated)	-	-	-	-	22	-
COc1ccccc1-n1c(SCC(=O)c2ccc(O)cc2O)nc2cc([N+](=O)[O-])ccc21	-	-	-	6	-	-
